{
  "source": "ChEMBL document CHEMBL4837217",
  "about": "“Design, synthesis, in vitro and in vivo biological evaluation of pyranone-piperazine analogs as potent antileishmanial agents” (Eur J Med Chem, 2021)",
  "key": {"Leishmania donovani [1]": {"test_system": "Leishmania donovani", "assay": "Induction of apoptosis in Leishmania donovani MHOM/IN/80/Dd8 promastigotes assessed as late apoptotic cells at 50 uM measured after 72 hrs by Alexa fluor488-AnnexinV/PI staining based FACSCalibur flow cytometry analysis (reference value: 0.7%)", "type": "functional"}, "Leishmania donovani [2]": {"test_system": "Leishmania donovani", "assay": "Antileishmanial activity against log phase of Leishmania donovani MHOM/IN/80/Dd8 promastigotes assessed as reduction in cell viability by MTT assay", "type": "functional, organism-based", "details": "time 12-72 hrs, TDE = time-dependent effect"}, "Splenocyte [3]": {"test_system": "Splenocyte", "assay": "Immunomodulatory activity in BALB/c mouse infected with Leishmania donovani amastigotes assessed as decrease in TGF-beta level in splenocytes supernatants at 50 mg/kg, ip for 5 days", "type": "functional, organism-based", "details": "time 5.0 day"}, "Leishmania donovani [4]": {"test_system": "Leishmania donovani", "assay": "Induction of mitochondrial membrane potential dysfunction in Leishmania donovani MHOM/IN/80/Dd8 promastigotes assessed as cells with mitochondrial depolarization at 50 uM incubated for 24 hrs by JC1 staining based flow cytometry (reference value: 3.63%)", "type": "functional", "procedure,_shortened": "(§1)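 Promastigotes (1 × 10^6 cells/mL) exposed to 50 µM for 24–72 h, or to IC50 for 72 h. CCCP (50 µM final) served as depolarization positive control. Cells washed, stained with JC-1 (2 µM final) 30 min at 37 °C, 5% CO2. Red-to-green fluorescence shift measured by flow cytometry.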"}, "Leishmania donovani [5]": {"test_system": "Leishmania donovani", "assay": "Induction of apoptosis in Leishmania donovani MHOM/IN/80/Dd8 promastigotes assessed as late apoptotic cells at 50 uM measured after 24 hrs by Alexa fluor488-AnnexinV/PI staining based FACSCalibur flow cytometry analysis (reference value: 0.7%)", "type": "functional"}, "Leishmania donovani [6]": {"test_system": "Leishmania donovani", "assay": "Antileishmanial activity against amastigote stage of Leishmania donovani MHOM/IN/80/Dd8 harboring luciferase gene infected in mouse J774 cells assessed as parasite killing at 50 to 100 uM incubated for 72 hrs by Steady-Glo reagent based luciferase assay", "type": "functional", "details": "dose 50-100 µM", "procedure,_shortened": "(§2)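 J774 murine macrophages, 4 × 10⁴ cells/well in RPMI with 10% FBS for 24 h, are infected for 24 h at 37 °C, 5% CO₂ with stationary-phase luciferase-transfected L. donovani Dd8 promastigotes at a 1:8 macrophage:parasite ratio. Compounds are dissolved in DMSO. Luminescence is read after Steady-Glo is added in PBS. IC₅₀ is taken from a four-parameter Hill nonlinear regression. Miltefosine is the reference.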"}, "Leishmania donovani [7]": {"test_system": "Leishmania donovani", "assay": "Antileishmanial activity against log phase of Leishmania donovani MHOM/IN/80/Dd8 promastigotes assessed as reduction in cell viability at 50 uM incubated for 72 hrs by MTT assay", "type": "functional", "procedure,_shortened": "(§3)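 Log-phase luciferase-transfected L. donovani Dd8 promastigotes (M199 + 10% FBS, 24 °C) treated with compounds at 25 and 50 µM in DMSO, with 0.1% DMSO vehicle control. After 72 h, MTT added 4 h. Formazan dissolved in DMSO, read at 570 nm. Percent inhibition reported as mean ± SD of at least three independent experiments in replicate.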"}, "Leishmania donovani [8]": {"test_system": "Leishmania donovani", "assay": "Induction of apoptosis in Leishmania donovani MHOM/IN/80/Dd8 promastigotes assessed as early apoptotic cells at 50 uM measured after 72 hrs by Alexa fluor488-AnnexinV/PI staining based FACSCalibur flow cytometry analysis (reference value: 10.3%)", "type": "functional"}, "Leishmania donovani [9]": {"test_system": "Leishmania donovani", "assay": "Induction of apoptosis in Leishmania donovani MHOM/IN/80/Dd8 promastigotes assessed as early apoptotic cells at 50 uM measured after 24 hrs by Alexa fluor488-AnnexinV/PI staining based FACSCalibur flow cytometry analysis (reference value: 10.3%)", "type": "functional"}, "Splenocyte [10]": {"test_system": "Splenocyte", "assay": "Immunomodulatory activity in BALB/c mouse infected with Leishmania donovani amastigotes assessed as increase in IL-12 level in splenocytes supernatants at 50 mg/kg, ip for 5 days", "type": "functional, organism-based", "details": "time 5.0 day"}, "Leishmania donovani [11]": {"test_system": "Leishmania donovani", "assay": "Induction of mitochondrial membrane potential dysfunction in Leishmania donovani MHOM/IN/80/Dd8 promastigotes assessed as cells with mitochondrial depolarization at 50 uM incubated for 48 hrs by JC1 staining based flow cytometry (reference value: 3.63%)", "type": "functional", "procedure,_shortened": "as §1"}, "Leishmania donovani [12]": {"test_system": "Leishmania donovani", "assay": "Induction of mitochondrial membrane potential dysfunction in Leishmania donovani MHOM/IN/80/Dd8 promastigotes assessed as cells with mitochondrial depolarization at IC50 incubated for 72 hrs by JC1 staining based flow cytometry (reference value: 6.6%)", "type": "functional", "procedure,_shortened": "as §1"}, "Leishmania donovani [13]": {"test_system": "Leishmania donovani", "assay": "Antileishmanial activity against amastigote stage of Leishmania donovani MHOM/IN/80/Dd8 harboring luciferase gene infected in mouse J774 cells assessed as parasite growth inhibition at 50 uM incubated for 72 hrs by Steady-Glo reagent based luciferase assay", "type": "functional", "details": "MHOM/IN/80/Dd8, J774", "procedure,_shortened": "as §2"}, "[14]": {"assay": "Cytotoxicity against mouse J774 cells assessed as reduction in cell viability incubated for 72 hrs by MTT assay", "type": "cell-based", "procedure,_shortened": "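J774 macrophages seeded at 1 × 10^5 cells/well overnight, then exposed to graded concentrations (7.81–500 µM) for 72 h at 37 °C, 5% CO2. MTT (5 mg/mL) added for 2 h, formazan solubilized in DMSO and read at 570 nm. CC50 taken as 50% viability loss relative to untreated cells.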"}, "Leishmania donovani [15]": {"test_system": "Leishmania donovani", "assay": "Antileishmanial activity against amastigote stage of Leishmania donovani MHOM/IN/80/Dd8 harboring luciferase gene infected in mouse J774 cells assessed as parasite killing incubated for 72 hrs by Steady-Glo reagent based luciferase assay", "type": "functional, organism-based", "details": "dose 3.12-50 µM", "procedure,_shortened": "as §2"}, "Splenocyte [16]": {"test_system": "Splenocyte", "assay": "Immunomodulatory activity in BALB/c mouse infected with Leishmania donovani amastigotes assessed as decrease in IL-10 level in splenocytes supernatants at 50 mg/kg, ip for 5 days", "type": "functional, organism-based", "details": "time 5.0 day"}, "Leishmania donovani [17]": {"test_system": "Leishmania donovani", "assay": "Antileishmanial activity against log phase of Leishmania donovani MHOM/IN/80/Dd8 promastigotes assessed as reduction in cell viability at 25 uM incubated for 72 hrs by MTT assay", "type": "functional", "procedure,_shortened": "as §3"}, "Splenocyte [18]": {"test_system": "Splenocyte", "assay": "Immunomodulatory activity in BALB/c mouse infected with Leishmania donovani amastigotes assessed as increase in IFN-gamma level in splenocytes supernatants at 50 mg/kg, ip for 5 days", "type": "functional, organism-based", "details": "time 5.0 day"}, "Leishmania donovani [19]": {"test_system": "Leishmania donovani", "assay": "Induction of apoptosis in Leishmania donovani MHOM/IN/80/Dd8 promastigotes assessed as increase in cytochrome c release by measuring decrease in cytochrome c level in mitochondria at 50 uM incubated for 12 to 72 hrs by Western blot analysis", "type": "functional, organism-based", "details": "time 12-72 hrs", "procedure,_shortened": "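Promastigotes treated with 50 µM for 12, 24, 48 and 72 h, then washed in PBS. Cell fractionation buffer applied 10 min on ice, cells homogenized, centrifuged 10,000 × g for 25 min at 4 °C. Cytosolic and mitochondrial fractions immunoblotted for cytochrome c. Loading controls were actin (cytosol) and COX-4 (mitochondria).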"}, "Leishmania donovani [20]": {"test_system": "Leishmania donovani", "assay": "Induction of apoptosis in Leishmania donovani MHOM/IN/80/Dd8 promastigotes assessed as DNA fragmentation by measuring bright green coloured positive apoptotic nuclei at 50 uM incubated for 72 hrs by TUNEL staining based confocal microscopic analysis", "type": "functional, organism-based", "procedure,_shortened": "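Log-phase promastigotes treated with 50 µM for 72 h, washed, adhered to poly-L-lysine slides and fixed in 4% paraformaldehyde. Permeabilized in ice-cold 70% ethanol 30 min. Labeled with TdT/BrdUTP 60 min at 37 °C, then Alexa Fluor 488 anti-BrdU 30 min and PI/RNase A 30 min. Imaged by confocal microscopy; vehicle was 0.1% DMSO.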"}, "Leishmania donovani [21]": {"test_system": "Leishmania donovani", "assay": "Induction of mitochondrial membrane potential dysfunction in Leishmania donovani MHOM/IN/80/Dd8 promastigotes assessed as cells with mitochondrial depolarization at 50 uM incubated for 72 hrs by JC1 staining based flow cytometry (reference value: 3.63%)", "type": "functional"}},
  "note": "Active and inactive are the calls of the source. The rule behind the calls is not given here.",
  "data": [
    {"smiles": "N#Cc1c(N2CCN(c3ccccc3O)CC2)cc(-c2ccccc2)oc1=O", "values": [
      {"measurement": "Activity", "setting": "Leishmania donovani [1]", "value": 13.1, "unit": "%"},
      {"measurement": "Activity", "setting": "Leishmania donovani [2]", "value": "Tde"},
      {"measurement": "Activity", "setting": "Splenocyte [3]", "value": "inactive"},
      {"measurement": "Activity", "setting": "Leishmania donovani [4]", "value": 32.9, "unit": "%"},
      {"measurement": "Activity", "setting": "Leishmania donovani [5]", "value": 1.2, "unit": "%"},
      {"measurement": "Activity", "setting": "Leishmania donovani [6]", "value": ">89", "unit": "%"},
      {"measurement": "inhibition at 50 µM", "setting": "Leishmania donovani [7]", "value": 85.2, "unit": "%"},
      {"measurement": "Activity", "setting": "Leishmania donovani [8]", "value": 41.4, "unit": "%"},
      {"measurement": "Activity", "setting": "Leishmania donovani [9]", "value": 15.4, "unit": "%"},
      {"measurement": "Activity", "setting": "Splenocyte [10]", "value": "inactive"},
      {"measurement": "Activity", "setting": "Leishmania donovani [11]", "value": 54.1, "unit": "%"},
      {"measurement": "Activity", "setting": "Leishmania donovani [12]", "value": 22.9, "unit": "%"},
      {"measurement": "inhibition at 50 µM", "setting": "Leishmania donovani [13]", "value": 95.7, "unit": "%"},
      {"measurement": "CC50 at 72 h", "setting": "[14]", "value": 351, "unit": "µM"},
      {"measurement": "Activity", "setting": "Leishmania donovani [15]", "value": "Dose-Dependent Effect"},
      {"measurement": "Activity", "setting": "Splenocyte [16]", "value": "inactive"},
      {"measurement": "inhibition at 25 µM", "setting": "Leishmania donovani [17]", "value": 82.7, "unit": "%"},
      {"measurement": "Activity", "setting": "Splenocyte [18]", "value": "inactive"},
      {"measurement": "Activity", "setting": "Leishmania donovani [19]", "value": "Active"},
      {"measurement": "Activity", "setting": "Leishmania donovani [20]", "value": "Active"},
      {"measurement": "Activity", "setting": "Leishmania donovani [21]", "value": 86.9, "unit": "%"}
    ]}
  ]
}
